The text below walks through data of ChEMBL document CHEMBL1125515, “DNA-directed alkylating agents. 5. Acridinecarboxamide derivatives of (1,2-diaminoethane)dichloroplatinum(II)” (J Med Chem, 1992).

One may read the IC50 as the concentration at which inhibition is half-maximal. The low end stands for inhibition by little substance, the high end for a need for much substance.

The nature of assay [1]: In Vitro evaluation for the growth inhibition of Subline (P388/AMSA) Leukemia cell lines. Format: functional, cell-based, Mus musculus. Put shortly:
(§1)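 Cells were continuously exposed to drug for 72 h in 96-well cultures. IC50 is the drug concentration (μM) inhibiting cell growth by 50%. Determinations were run in triplicate.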

The nature of assay [2]: In Vitro evaluation for the growth inhibition of Subline (P388/CP) Leukemia cell lines. Format: functional, cell-based, Mus musculus. The method, boiled down:
as §1

In assay [3] the test system is Mus musculus. The assay can be described thus: Compound was treated in vivo for percent increase in life span of treated animals (optimal dose 13.3 mg/kg, ip) compared with […]/W bearing control animals. Format: functional, organism-based. More on the design: dose 13.3 mg/kg. The settings on record: at 13.3 mg/kg.
Assay [4] relates to Mus musculus. Kind of assay: Compound was treated in vivo for percent increase in life span of treated animals (optimal dose 13.3 mg/kg) compared with […]/CP bering control animals. Format: functional, organism-based. Set-up: dose 13.3 mg/kg. The settings on record: at 13.3 mg/kg.
Assay [5] relates to Mus musculus. The assay can be described thus: Compound was treated in vivo for percent increase in life span of treated animals (optimal dose 100 mg/kg, ip) compared with […]/W bearing control animals. Format: functional.
Another assay deals with P388. The assay can be described thus: In Vitro evaluation for the growth inhibition of Wildtype P388 Leukemia cell lines. Format: functional, cell-based. The settings on record: Mus musculus. The method, boiled down:
as §1

Assay [6] has as its system Mus musculus. Kind of assay: Compound was treated in vivo for percent increase in life span of treated animals (optimal dose 5.3 mg/kg, ip) compared with P338/W bearing control animals. Format: functional, organism-based. More on the design: dose 5.3 mg/kg. The settings on record: at 5.3 mg/kg.
Assay [7] has as its system Mus musculus. Kind of assay: Compound was treated in vivo for percent increase in life span of treated animals (optimal dose 5.5 mg/kg, ip) compared with P338/W bearing control animals. The settings on record: at 5.5 mg/kg. Format: functional, organism-based. Set-up: dose 5.5 mg/kg.
Assay [8] deals with Mus musculus. Kind of assay: Compound was treated in vivo for percent increase in life span of treated animals (optimal dose 20 mg/kg, ip) compared with […]/W bearing control animals. Format: functional.
The subject of assay [9] is Mus musculus. The assay can be described thus: Compound was treated in vivo for percent increase in life span of treated animals (optimal dose 65 mg/kg, ip) compared with P338/W bearing control animals. Format: functional.
The test system of assay [10] is Mus musculus. Kind of assay: Compound was treated in vivo for percent increase in life span of treated animals (optimal dose 45 mg/kg, ip) compared with […]/W bearing control animals. Format: functional.
Assay [11] concerns Mus musculus. Kind of assay: Compound was treated in vivo for percent increase in life span of treated animals (optimal dose 30 mg/kg, ip) compared with […]/W bearing control animals. Format: functional.

Regarding CISPLATIN [listing 1 of 2 here], the IC50 in assay [1] was found to be 5500 nM; in assay [2], 5300 nM.

On to “DICHLORO(ETHYLENEDIAMINE) PLATINUM (II) [listing 1 of 2 here]”, for which the Increase in life-span is 70% in the assay with Mus musculus [3] and under 20% in the assay with Mus musculus [4].

With `Cl.NCCNCCCNC(=O)c1ccc2nc3ccccc3cc2c1`, the results for the IC50 (in [2] (Mus musculus); in the assay with P388) were 4900 nM and 3800 nM, respectively. Moreover, in the assay on Mus musculus [5], the Increase in life-span is listed as under 20%.

For the molecule CISPLATIN [listing 2 of 2 here], the values for the Increase in life-span with Mus musculus [6] and in the assay on Mus musculus [7] were 120% and under 20%, respectively.

In assay [2], “DICHLORO(ETHYLENEDIAMINE) PLATINUM (II) [listing 2 of 2 here]” came in with an IC50 of 1030 nM.

On to `Cl.NCCNCCCCCCNC(=O)c1cccc2cc3ccccc3nc12`, for which the IC50 in [1] (Mus musculus) was found to be 1100 nM; in assay [2] (Mus musculus), 350 nM; with P388, 510 nM. This molecule gave an Increase in life-span with Mus musculus [8] of 23%.

As for `Cl.NCCNCCCCCCNC(=O)c1cccc2c(N)c3ccccc3nc12`, the IC50 was 2300 nM in assay [2] (Mus musculus) and 5200 nM with P388. This molecule also returned an Increase in life-span in the assay with Mus musculus [9] of under 20%.

With `Cl.NCCNCCCNC(=O)c1cccc2c(N)c3ccccc3nc12`, the IC50 in assay [1] (Mus musculus) worked out at 870 nM; in assay [2] (Mus musculus) it was 2600 nM; with P388, 3100 nM. For the same molecule, the Increase in life-span in the assay with Mus musculus [10] stood at 45%.

Regarding `Cl.NCCNCCCCCCNC(=O)c1ccc2nc3ccccc3cc2c1`, the IC50 in assay [2] (Mus musculus) was 3800 nM; with P388, 3600 nM. In addition, the Increase in life-span in the assay on Mus musculus [5] was under 20%.

As to `Cl.NCCNCCCNC(=O)c1cccc2cc3ccccc3nc12`, the IC50 is 1600 nM in assay [1] (Mus musculus), 590 nM in assay [2] (Mus musculus) and 740 nM in the assay on P388. Moreover, in the assay with Mus musculus [11], the Increase in life-span is reported as 64%.
